From PubChem BioAssay
Insulin prom act = activators of insulin promoter-driven GFP, primary screen, imaging, TRM-6 cells (human fetal islet line), eGFP reporter, cell count; plate-scaled: unstimulated 0, stimulated control 100; 130,000 tested, 0.81% active; activation, % at 2 µM;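 active = activation at 2 µM above a set limit, confirmed on inspection of the cell images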;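 also: share of cells whose green reporter signal exceeds an intensity cutoff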
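Assay system: TRM-6 human fetal islet cells, insulin promoter–eGFP reporter; Also added: 0.75 µM tamoxifen as reporter inducer; Schedule: 15 h tamoxifen pre-treatment, 48 h compound treatment at 37 °C; Signal: fixed-cell fluorescence microscopy, eGFP plus Hoechst; Read-out: percent activation from GFP-positive cell fraction; Control set: stimulated and unstimulated wells.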
* marks the source's active call; other numbers are inactive results. This excerpt belongs to a sample that is enriched for hits.

`Cc1ccc(S(=O)(=O)N(C)C)cc1NC(=S)NC(=O)C12CC3CC(CC(C3)C1)C2` gave Insulin prom act 387.5*.
Screening CCN(CC)S(=O)(=O)c1ccc(C(=O)Nc2ccc(Cc3ccncc3)cc2)cc1 returned Insulin prom act -6.7.
For NC(=O)c1ccccc1NS(=O)(=O)c1ccccc1 the results were Insulin prom act 0.0.
COc1ccc(/C(O)=C2/C(=O)C(=O)N(CCN(C)C)C2c2cccnc2)cc1OC (centres undefined) was read as Insulin prom act 7.1.
COC(=O)c1ccc(NS(=O)(=O)c2ccc(SC)cc2)cc1 was read as Insulin prom act 730.0*.
Screening O=C(Nc1cccnc1)C1CCCN1S(=O)(=O)c1ccc(Cl)c(Cl)c1 (centres undefined) returned Insulin prom act 481.3*.
O=C(CSc1ncn(-c2ccccc2)n1)Nc1nccs1 was read as Insulin prom act -8.3.
Screening COc1ccc(-c2c(C)nn(-c3ccccc3)c2N)cc1 returned Insulin prom act 0.0.
O=S(=O)(NCc1ccco1)c1cccc(S(=O)(=O)N2CCOCC2)c1 was read as Insulin prom act 0.0.
`COc1ccccc1N1CCN(C(c2cccs2)c2nnnn2C2CCCC2)CC1` (centres undefined) gave Insulin prom act 0.0.
`O=C(/C=C/c1ccc(OC2CSC2)cc1)c1ccc(Cl)cc1` gave Insulin prom act 3.8.
`CC(C)(C)NC(=O)c1ccc(NC(=O)C2COc3ccccc3O2)cc1` (centres undefined) gave Insulin prom act 9.4.
Screening CCOC(=O)c1cnc(SC)nc1Sc1cc(Cl)ccc1Cl returned Insulin prom act 4.9.
For Cc1ccc(C)c(NC(=O)Cn2nnc(C(=O)NCc3cccs3)c2N)c1 the results were Insulin prom act -3.6.
Cc1cc(NC(=O)c2cc3n(n2)C(C(F)(F)F)CC(c2ccco2)N3)n(-c2ccccc2)n1 (centres undefined) was read as Insulin prom act 229.7.
`COc1cc(/C=C2/NC(=O)NC2=O)cc(Br)c1OCc1ccc(C(=O)O)cc1` gave Insulin prom act 8.3.
COCCCNC(=S)NNC(=O)c1ccccn1 was read as Insulin prom act 0.0.
`COc1ccc(-c2[nH]nc3oc(=O)c(CCO)c(C)c23)cc1` gave Insulin prom act -75.0.
For COc1cc2c(cc1NC(=O)COc1ccccc1OC)oc1ccccc12 the results were Insulin prom act 3.3.
For CCc1ccc(/C=C/C(=O)c2cc(Br)ccc(=O)c2O)cc1 the results were Insulin prom act 2.9.
Screening O=S(=O)(Nc1ccc(-n2cccc2)cc1)c1ccccc1 returned Insulin prom act -3.3.
CNC(=S)N(Cc1cccs1)Cc1cc2cc(OC)c(OC)cc2[nH]c1=O was read as Insulin prom act 2.6.
`COc1ccc(S(=O)(=O)N(C)CC(=O)Nc2ccc(C(F)(F)F)cc2)cc1Cl` gave Insulin prom act 0.0.
Screening CCN1C(=O)CC(N2CCN(c3cccc(OC)c3)CC2)C1=O (centres undefined) returned Insulin prom act 0.0.
`COc1cc(CCC(=O)Nc2cc(Cl)ccc2N2CCN(C)CC2)cc(OC)c1OC` gave Insulin prom act 5.7.
For O=C(CCC(=O)OCC(=O)c1ccc(Br)cc1)Nc1ccc(Br)c2cccnc12 the results were Insulin prom act 2.7.
CN(CC(=O)Nc1ccc(S(=O)(=O)N2CCCC2)cc1)CC(=O)Nc1cccc(F)c1 was read as Insulin prom act 220.0*.
For CCNc1ccc(Br)cc(C(=O)/C=C/c2ccccc2Cl)c1=O the results were Insulin prom act 800.0*.
For COc1ccc(/C=C2\CC/C(=C\c3ccc(OC)cc3OC)C2=O)c(OC)c1 the results were Insulin prom act 526.7*.
Screening O=C(CCc1nc2ccccc2c(=O)[nH]1)N1CCN(c2ccc(F)cc2)CC1 returned Insulin prom act 0.0.
O=C(/C=C/c1ccccc1[N+](=O)[O-])N1CCCCC1 was read as Insulin prom act -2.7.
For O=C(Cc1cccs1)Nc1ccc(S(=O)(=O)N2CCCCC2)cc1 the results were Insulin prom act 5.6.
Cc1ccc(C)c(/C(O)=C2\C(=O)C(=O)N(Cc3cccnc3)C2c2cccnc2)c1 (centres undefined) was read as Insulin prom act 9.1.
Screening COC(=O)COc1ccc(S(=O)(=O)Nc2ccc(C(N)=O)cc2)cc1C returned Insulin prom act 3.3.
Screening CC(=O)Nc1ccc(S(=O)(=O)NCc2ccccn2)cc1 returned Insulin prom act 0.0.
`Fc1ccc(COc2ccc(Cl)cc2/C=N/Nc2nc(N3CCCC3)nc(N3CCCC3)n2)cc1` gave Insulin prom act 658.3*.
For Cc1ccc(S(=O)(=O)N(C)C)cc1NC(=O)COC(=O)c1ccc2c(c1)OCO2 the results were Insulin prom act 102.9.
COCCCn1c(CCC(=O)O)ccc1-c1cccs1 was read as Insulin prom act 86.5*.
